Tests used:
[1] = biological target: DNA polymerase beta (Homo sapiens, UniProt P06746); test: Inhibition of human DNA polymerase beta
[2] = Inhibition of human N terminal deleted DNA polymerase lambda Del-1 mutant
Outline: (§1)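 Dose-response was run on 0.05 U of full-length (residues 1–575), del-1 (133–575) or del-2 (245–575) human pol λ. Compound in DMSO was preincubated 10 min at 0 °C, then the reaction ran 60 min at 37 °C with poly(dA)/oligo(dT)12-18 and dTTP. Activity relative to the no-compound control; means ± SEM of three independent experiments.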

[3] = biological target: T1, DNA polymerase lambda (Homo sapiens, UniProt Q9UGP5); test: Inhibition of human DNA polymerase lambda; outline: as §1
T1 sequence (Q9UGP5 whole entry): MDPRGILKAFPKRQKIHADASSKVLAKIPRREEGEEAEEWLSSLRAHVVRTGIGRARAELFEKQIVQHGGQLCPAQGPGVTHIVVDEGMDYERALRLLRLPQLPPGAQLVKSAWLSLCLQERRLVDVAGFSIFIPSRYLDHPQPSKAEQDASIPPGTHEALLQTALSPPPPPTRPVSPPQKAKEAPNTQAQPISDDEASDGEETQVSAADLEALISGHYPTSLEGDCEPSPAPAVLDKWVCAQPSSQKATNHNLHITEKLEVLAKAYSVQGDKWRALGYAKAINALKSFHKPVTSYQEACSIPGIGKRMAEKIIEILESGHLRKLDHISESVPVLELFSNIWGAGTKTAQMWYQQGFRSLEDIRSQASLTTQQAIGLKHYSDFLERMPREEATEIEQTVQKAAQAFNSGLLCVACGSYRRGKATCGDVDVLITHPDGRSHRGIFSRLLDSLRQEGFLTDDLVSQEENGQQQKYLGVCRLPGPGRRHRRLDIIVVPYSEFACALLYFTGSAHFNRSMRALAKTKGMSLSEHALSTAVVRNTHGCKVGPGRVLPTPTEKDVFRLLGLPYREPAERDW

[4] = Inhibition of human N terminal deleted DNA polymerase lambda Del-2 mutant; outline: as §1

Question: What does the source list for `C/C(=C\CC[C@H](C)C(=O)O)[C@H]1CC[C@H](C(=O)O)CC1` [HYMENOIC ACID]?
Answer: IC50 [1]: > 200 µM; IC50 [2]: > 200 µM; IC50 [3]: 91.7 µM; IC50 [4]: > 200 µM
